High-throughput results: PubChem BioAssay, several laboratories
In the library only some 4% were active in any assay of this set; here they are far more common.
ERa SRC1 inh = ER-alpha (human) coactivator binding inhibition; P03372; TR-FRET ER-alpha LBD / SRC-1 peptide, estradiol-bound; inhibition, % at 25.6 µM; 86,000 tested, 1.7% active; AID 629; in the data active means inhibition above about 50%
Target sequence (P03372 whole entry, looked up, the tested form may be a part): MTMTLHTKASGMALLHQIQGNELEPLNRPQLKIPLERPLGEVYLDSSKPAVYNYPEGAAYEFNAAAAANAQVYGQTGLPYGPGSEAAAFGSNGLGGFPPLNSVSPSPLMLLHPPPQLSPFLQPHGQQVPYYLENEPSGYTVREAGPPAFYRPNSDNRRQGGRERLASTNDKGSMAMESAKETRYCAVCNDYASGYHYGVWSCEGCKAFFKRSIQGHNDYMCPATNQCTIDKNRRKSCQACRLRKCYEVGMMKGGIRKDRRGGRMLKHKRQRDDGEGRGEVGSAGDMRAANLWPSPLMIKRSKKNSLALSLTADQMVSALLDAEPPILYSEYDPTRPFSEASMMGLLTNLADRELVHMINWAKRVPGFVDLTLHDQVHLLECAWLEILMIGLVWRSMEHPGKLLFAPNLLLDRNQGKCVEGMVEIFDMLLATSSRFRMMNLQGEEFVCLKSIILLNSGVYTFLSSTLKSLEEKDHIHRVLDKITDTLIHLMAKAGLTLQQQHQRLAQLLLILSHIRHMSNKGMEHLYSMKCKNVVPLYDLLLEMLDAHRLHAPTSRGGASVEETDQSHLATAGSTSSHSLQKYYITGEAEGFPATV
Smad3 FoxH1 inh = Smad3 (human) transcription factor binding inhibition; AID 630; P84022; 88,000 tested, 0.29% active; TR-FRET Smad3/Dy647-FoxH1 peptide binding, europium anti-His; inhibition, % at 25 µM;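 active means compounds that reduce the energy-transfer binding signal between the protein and its labelled peptide by more than half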
Rev-RRE block = HIV Rev-RRE protein-RNA interaction inhibition; Rev peptide-RRE RNA binding, FRET; inhibition, % at 8 µM; 97,000 tested, 0.79% active; AID 704;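 active means inhibition above the screen-wide mean plus 3 SD, cut at about 35% in these data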
Target sequence (P05866 whole entry, looked up): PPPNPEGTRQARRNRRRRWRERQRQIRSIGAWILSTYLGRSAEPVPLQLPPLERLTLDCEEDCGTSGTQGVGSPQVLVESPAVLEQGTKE
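Assay system: Labelled RRE RNA duplex and labelled Rev peptide | Times: 5 min preincubation and 15 min binding, 25 °C | Detection: FRET, ex 480 nm, em 540 and 671 nm | Evaluation: % inhibition of FRET ratio versus controls | Benchmarks: DMSO wells as 0% and neomycin B wells as 100% inhibition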
ERa SRC1 pot = ER-alpha (human) coactivator binding potentiation | P03372 | TR-FRET ERalpha-LBD/SRC-Cy5 coactivator binding, 2 h; 100 = basal binding, no effect | coactivator binding (% of control), % at 25.6 µM | 86,000 tested, 1.3% active | AID 639; in the data active means activity above about 200%;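 further: binding measured in presence of low estradiol as agonist stimulus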
ERb coact inh = blocks coactivator binding to human estrogen receptor beta; Q92731; TR-FRET ER-beta LBD / SRC1-Cy5 peptide binding; receptor agonist-loaded with 1 µM estradiol; inhibition, % at 25.6 µM; 86,000 tested, 1.3% active;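 active means compounds whose percent inhibition of the receptor-coactivator binding signal exceeds about 50% in the single-dose screen, limit read from the data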
FAK blocker = blocks human focal adhesion kinase activity. 97,000 tested, 0.84% active. biochemical FAK kinase activity assay. inhibition, %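 (tested at 7 µM)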
FAK inh confirm = confirmation of human focal adhesion kinase (FAK) inhibitors. FAK kinase biochemical inhibition assay. 750 tested, 28% active. shares compounds with FAK blocker. inhibition, % at 7 µM
Numbers stand for hits; – = inactive; · = no result shown; [ ] = remark or other dose. Unless noted, no stated cut-off is given here; in the data, active means inhibition above about 19%; inactive means the rest.

SMILES | ERa SRC1 inh | Smad3 FoxH1 inh | Rev-RRE block | ERa SRC1 pot | ERb coact inh | FAK blocker | FAK inh confirm
Cc1cccc(C(=O)NNC(=O)c2cc3cc4ccccc4nc3s2)c1 | · | · | – | · | · | – | ·
COc1ccc(CNc2nc(NCc3ccc(OC)c(OC)c3)n(C(=O)c3cccs3)n2)cc1OC | · | · | – | · | · | – | ·
N[C@@]1(C(=O)O)CCC[C@@H]1C(=O)O | · | – | · | · | · | · | ·
COCc1nnc(NC(=O)CCCOc2ccccc2)s1 | – | – | – | – | – | – | ·
O=C1c2ccccc2N[C@H](c2cc(Cl)cc(Cl)c2O)N1CCc1ccccn1 | · | – | · | · | · | · | ·
COc1cccc(-c2nc(-c3ccccn3)no2)c1 | – | – | – | – | – | 98 | –
CCN1CCc2nc(NC(=O)C(c3ccccc3)c3ccccc3)sc2C1 | – | – | – | – | – | – | ·
Cc1ccc(NC(=O)CN2C(=O)S/C(=C\c3cccn3-c3cccc(C(=O)O)c3)C2=O)c(C)c1 | · | · | – | · | · | 65 | –
CC(C)(C)NC[C@@H](O)c1ccc(O)c(CO)n1 | · | – | · | · | · | · | ·
Oc1ccc(NCc2ccccc2OCc2ccccc2F)cc1 | · | · | – | · | · | 35.3 | –
CCC(C)n1cnc2c(c1=O)c1nc3ccccc3nc1n2-c1ccc2c(c1)OCCO2 (stereo not given) | – | – | – | 246.1 | – | 21.4 | –
Cc1occc1C(=O)NC1CCCCCC1 | – | – | – | – | – | 72 | –
c1cc(CNc2ccc3c(c2)OCO3)ccn1 | · | · | – | · | · | – | ·
CCCCc1nc2n[nH]c(N)c2c2c1CCC2 | – | – | – | – | – | 19.9 | –
O=C(NC1(O)C(=O)c2ccccc2C1=O)c1ccccc1 | · | · | – | · | · | 21.8 | –
CCn1c(=O)c(C(=O)Nn2c(C)nc3ccccc3c2=O)c(O)c2ccccc21 | – | – | · | – | – | · | ·
O=C1OCc2cccc3cccc1c23 | · | · | – | · | · | – | ·
CCN1CCN(S(=O)(=O)c2cc(OC)c(Cl)cc2OC)CC1 | – | – | – | – | – | – | ·
CC1CCc2sc(C(=O)Nc3nnc(SCc4ccc(F)cc4)s3)cc2C1 (stereo not given) | – | – | – | – | – | – | ·
O=C(NNC(=O)c1cc2cc3ccccc3nc2s1)c1ccc(F)cc1 | · | · | – | · | · | 25.9 | –
CN1C(=O)CSc2ccc(NC(=O)N3CCN(c4ccccn4)CC3)cc21 | – | – | · | – | – | · | ·
O=C(c1ccccc1)[C@H](Nc1ccc2ccccc2c1)c1ccccc1 | · | – | · | · | · | · | ·
COCCNC(=O)C(c1ccc(C)o1)N(C(=O)c1snc(C(N)=O)c1N)c1cc(C)cc(C)c1 (stereo not given) | – | – | – | – | 99[fluorescence artefact?] | 23 | –
NC1=NC(c2ccc(Cl)cc2)n2c(nc3ccccc32)N1 (stereo not given) | – | – | – | – | – | – | ·
COC(=O)CSc1nc(C)cc(C(F)(F)F)c1C#N | – | – | – | – | – | – | ·
SMILES | ERa SRC1 inh | Smad3 FoxH1 inh | Rev-RRE block | ERa SRC1 pot | ERb coact inh | FAK blocker | FAK inh confirm
COCCN(Cc1ccccc1)P(=O)(O)c1ccccc1OCC(=O)O | – | – | – | 262.1[fluorescence artefact?] | – | 62.1 | 51.6
CC(C)Cc1nc2n[nH]c(N)c2c2c1CCC2 | – | – | – | – | – | 19.0 | –
CC(=O)N1CC=C2C(C#N)=C(N)C(C#N)(C#N)[C@H](c3ccoc3)[C@H]2C1 | – | – | – | – | – | – | ·
CC(C)c1cc(C(N)=O)c(NC(=O)C2CCC2)s1 | – | – | – | – | – | 24 | –
O=C(O)c1ccc(N2CCCCC2)cc1 | – | – | · | – | – | · | ·
CCc1nc(Sc2nc(C)cc(C)n2)c2oc3ccccc3c2n1 | – | – | – | – | – | 22.4 | –
O=C(Nc1ccc(Cl)c(Cl)c1)N1CCSC1c1ccco1 (stereo not given) | – | – | – | – | – | 26 | –
CCOC(=O)c1ccc(NC(=O)CSc2nc(NC(=O)c3ccccc3)c3c(C)c(C)oc3n2)cc1 | – | – | – | – | – | 27.2 | –
O=C(Cn1nnc(-c2ccccc2NC(=O)c2ccccc2F)n1)NCc1ccco1 | – | – | – | – | – | – | ·
Cc1ccc2cccnc2c1NC(=S)NC(=O)c1ccccc1 | · | · | – | · | · | – | ·
COc1ccc(CCNC(=O)c2ccc3nc(-c4ccco4)c(-c4ccco4)nc3c2)cc1OC | 90.1[fluorescence artefact?] | – | – | – | 93.8[fluorescence artefact?] | 54.4 | –
CCOC(=O)c1c(COC(=O)c2ccco2)nc2ccccc2[n+]1[O-] | – | – | – | – | – | – | ·
Cc1cc2c(C)nc(-c3ccccc3)nc2o1 | – | – | – | – | – | 25 | –
CCCCOc1ccc(N2C(=O)CC(NCCc3ccc(S(N)(=O)=O)cc3)C2=O)cc1 (stereo not given) | – | – | – | – | – | – | ·
CSc1cccc(NS(=O)(=O)c2ccc3c(c2)oc(=O)n3C)c1 | – | – | – | – | – | – | ·
O=C(c1ccccc1Nc1ccc(SC(F)F)cc1)N1CCCCCC1 | – | – | – | – | – | – | ·
CSc1ncnc2c1ncn2[C@H]1O[C@@H](CO)[C@H](O)O[C@@H]1O | · | – | · | · | · | · | ·
CN(C)c1ccc(-n2cc3c(=O)n(C)c(=O)n(C)c3c2)cc1 | – | – | – | – | – | 27.2 | –
COc1cccc(CN2CC(O)=C(c3nc(-c4ccc(Cl)cc4)cs3)C2=N)c1 | · | · | – | · | · | 31.7 | 25.6
Cc1ccc2[nH]c3c(NCc4ccco4)ncnc3c2c1 | – | – | – | – | – | 34.1 | 20.6
Nc1c(OCC(=O)O)ccc2cc(S(=O)(=O)O)ccc12 | · | – | · | · | · | · | ·
CCCCN1CC(O)=C(c2nc(-c3ccc(Cl)cc3)cs2)C1=N | 63.6[fluorescence artefact?] | – | – | 255.7[fluorescence artefact?] | – | 31.5 | –
COC(=O)c1cccc2c1-c1ccccc1/C2=N/O | – | – | – | – | – | 49.6 | 28.5
[O-][N+]1(CC[N+]2([O-])CCCCC2)CCCCC1 | · | – | · | · | · | · | ·
O=C(Nc1ccc(N2CCCCC2)cc1)c1ccccc1 | · | · | – | · | · | – | ·
SMILES | ERa SRC1 inh | Smad3 FoxH1 inh | Rev-RRE block | ERa SRC1 pot | ERb coact inh | FAK blocker | FAK inh confirm
N#Cc1nc(-c2cccs2)oc1NCc1ccccc1 | – | – | – | – | – | 22 | –
O=C(Nc1ccc(F)cc1)Nc1nnc(-c2ccncc2)s1 | · | · | – | · | · | 29.8 | –
O=C(CCNS(=O)(=O)c1cccs1)Nc1nccs1 | – | – | – | – | – | 83.2 | –
c1ccc(-c2nccc(-c3ccc(-n4cnc5ccccc54)cc3)n2)cc1 | 91.8[fluorescence artefact?] | – | – | – | 62.8[fluorescence artefact?] | 86.0 | 80.7
Cc1cc2ncn(S(=O)(=O)N(C)C)c2cc1C | – | – | – | – | – | 18.8 | –
CCNC(=O)C1CC(=O)N(c2ccc(Br)cc2)C1 (stereo not given) | – | – | – | – | – | – | ·
COc1ccccc1-c1cc(N)n[nH]1 | – | – | – | – | – | 25.0 | –
Cc1n[nH]c(C)c1N=Nc1cc(Cl)ccc1Cl | · | · | – | · | · | 41 | 21
O=[N+]([O-])c1ccccc1N/N=C\c1ccccc1Cl | · | · | – | · | · | – | ·
